Our source for the Activity values is ChEMBL document CHEMBL1909603, “Synthesis of novel N-(2-hydroxy-2-p-tolylethyl)-amide and N-(2-oxo-2-p-tolylethyl)-amide derivatives and their antidyslipidemic and antioxidant activity” (2011).

The first assay deals with Rattus norvegicus. The assay is described as follows: Antihyperlipidemic activity in Charles Foster rat assessed as reduction of triton WR-1339-induced plasma post heparin lipolytic activity assessed per mL of plasma at 100 mg/kg, po after 18 hrs. It counts as functional. Details: scale not given: the % may be the effect or the level left. The gist of the method:
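Male Charles Foster rats (100–150 g), six per group. Triton WR-1339 400 mg/kg ip together with an oral 100 mg/kg dose in gum acacia suspension. Diet was withdrawn and vehicle controls were included. At 18 h, EDTA plasma was taken from retro-orbital blood. Post-heparin lipolytic activity was measured spectrophotometrically as nmol free fatty acid formed/h/ml plasma. Mean SD.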
On to `Cc1ccc(C(O)CNC(=O)Cc2cccnc2)cc1` (racemic), for which the Activity turned out to be 19%.

In the case of `Cc1ccc(C(=O)CNC(=O)CCc2cccnc2)cc1`, the Activity stood at 20%.

On to `Cc1ccc(C(=O)CNC(=O)c2ccc(Cl)c([N+](=O)[O-])c2)cc1`, for which the Activity is 8%.

For `Cc1ccc(C(O)CNC(=O)/C=C/c2ccccc2O)cc1` (mixture of isomers), the Activity was found to be 5%.

As to `Cc1ccc(C(=O)CNC(=O)/C=C/c2ccc(Cl)c(Cl)c2)cc1`, the Activity is 6%.

With `COc1ccc(CC(=O)NCC(=O)c2ccc(C)cc2)cc1OC`, the Activity was found to be 12%.

`COc1ccc([C@@H](O)CNC(=O)/C=C/c2ccccc2)cc1` [AEGELINE]: the Activity is 14%.

Regarding `Cc1ccc(C(=O)CNC(=O)c2cccnc2)cc1`, the Activity came to 6%.

For the molecule `Cc1ccc(C(=O)CNC(=O)Cc2cccnc2)cc1`, the Activity was 8%.

Take `Cc1ccc(C(O)CNC(=O)/C=C/c2ccc(O)cc2)cc1` (mixture of isomers): the Activity turned out to be 7%.

Regarding `COc1cc(/C=C/C(=O)NCC(=O)c2ccc(C)cc2)ccc1O`, the Activity worked out at 13%.

System in the next assay: not listed separately
Briefly: Antioxidant activity assessed as hydroxyl radical scavenging activity by measuring malondialdehyde formation at 100 mg/ml after 90 mins by thiobarbituric acid method. It counts as functional. The gist of the method:
(§1)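 Non-enzymic hydroxyl radical generation: deoxyribose 2.8 mM, FeSO4 2 mM, sodium ascorbate 2.0 mM and H2O2 2.8 mM in 50 mM KH2PO4 pH 7.4, with or without sample. Incubated at 37 °C for 90 min alongside reference samples and reagent blanks. MDA measured spectrophotometrically by the thiobarbituric acid method.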
For `Cc1ccc(C(O)CNC(=O)Cc2cccnc2)cc1` (racemic), the Activity was 17%.

As to `Cc1ccc(C(=O)CNC(=O)CCc2cccnc2)cc1`, the Activity amounted to 19%.

In the case of `COc1ccc([C@@H](O)CNC(=O)/C=C/c2ccccc2)cc1` [AEGELINE], the Activity was determined as 18%.

A further assay relates to Rattus norvegicus. The assay is described as follows: Antihyperlipidemic activity in Charles Foster rat assessed as reduction of triton WR-1339-induced plasma total cholesterol level at 100 mg/kg, po after 18 hrs. The class given is functional. Details: scale not given: the % may be the effect or the level left. In short, it runs like this: (§2)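 Male Charles Foster rats (100–150 g), six per group. Triton WR-1339 400 mg/kg ip with simultaneous oral dosing at 100 mg/kg, given as a gum acacia (0.2% w/v) suspension in water. Diet was withdrawn. Vehicle went to the control and triton groups. At 18 h, under thiopentone anaesthesia, retro-orbital blood was taken into EDTA and spun at 4 °C. Plasma diluted 1:3 in saline. TC, TG and PL measured by enzymatic kits. Mean SD.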
Regarding `Cc1ccc(C(O)CNC(=O)Cc2cccnc2)cc1` (racemic), the Activity turned out to be 23%.

Consider `Cc1ccc(C(=O)CNC(=O)CCc2cccnc2)cc1`, for which the Activity is 24%.

With `Cc1ccc(C(=O)CNC(=O)c2ccc(Cl)c([N+](=O)[O-])c2)cc1`, the Activity is 4%.

Regarding `Cc1ccc(C(O)CNC(=O)/C=C/c2ccccc2O)cc1` (mixture of isomers), the Activity is 8%.

As to `Cc1ccc(C(=O)CNC(=O)/C=C/c2ccc(Cl)c(Cl)c2)cc1`, the Activity amounted to 12%.

Take `COc1ccc(CC(=O)NCC(=O)c2ccc(C)cc2)cc1OC`: the Activity stood at 10%.

For the molecule `COc1ccc([C@@H](O)CNC(=O)/C=C/c2ccccc2)cc1` [AEGELINE], the Activity was 24%.

With `Cc1ccc(C(=O)CNC(=O)c2cccnc2)cc1`, the Activity was 4%.

`Cc1ccc(C(=O)CNC(=O)Cc2cccnc2)cc1`: the Activity worked out at 7%.

Turning to `Cc1ccc(C(O)CNC(=O)/C=C/c2ccc(O)cc2)cc1` (mixture of isomers), the Activity turned out to be 7%.

Consider `COc1cc(/C=C/C(=O)NCC(=O)c2ccc(C)cc2)ccc1O`, for which the Activity is 5%.

The next assay has as its system Rattus norvegicus. The assay is described as follows: Antihyperlipidemic activity in Charles Foster rat assessed as reduction of triton WR-1339-induced plasma triglyceride level at 100 mg/kg, po after 18 hrs. The class given is functional. Details: scale not given: the % may be the effect or the level left. The gist of the method: as §2
Regarding `Cc1ccc(C(O)CNC(=O)Cc2cccnc2)cc1` (racemic), the Activity is 25%.

Consider `Cc1ccc(C(=O)CNC(=O)CCc2cccnc2)cc1`, for which the Activity came to 22%.

Turning to `Cc1ccc(C(=O)CNC(=O)c2ccc(Cl)c([N+](=O)[O-])c2)cc1`, the Activity came to 9%.

As for `Cc1ccc(C(O)CNC(=O)/C=C/c2ccccc2O)cc1` (mixture of isomers), the Activity came out at 9%.

With `Cc1ccc(C(=O)CNC(=O)/C=C/c2ccc(Cl)c(Cl)c2)cc1`, the Activity was determined as 12%.

Turning to `COc1ccc(CC(=O)NCC(=O)c2ccc(C)cc2)cc1OC`, the Activity stood at 12%.

As for `COc1ccc([C@@H](O)CNC(=O)/C=C/c2ccccc2)cc1` [AEGELINE], the Activity was 22%.

As to `Cc1ccc(C(=O)CNC(=O)c2cccnc2)cc1`, the Activity amounted to 2%.

Regarding `Cc1ccc(C(=O)CNC(=O)Cc2cccnc2)cc1`, the Activity was 5%.

For `Cc1ccc(C(O)CNC(=O)/C=C/c2ccc(O)cc2)cc1` (mixture of isomers), the Activity was 9%.

In the case of `COc1cc(/C=C/C(=O)NCC(=O)c2ccc(C)cc2)ccc1O`, the Activity is 10%.

System in the next assay: not listed separately
The assay is described as follows: Antioxidant activity assessed as xanthine-xanthine oxidase generated superoxide anion scavenging at 100 mg/ml after 30 mins by NBT reduction assay. It counts as functional. In short, it runs like this: (§3)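 Enzymic superoxide generation with xanthine, xanthine oxidase (0.04 U) and nitroblue tetrazolium in 100 mM phosphate buffer pH 8.2, with or without sample. Incubated at 37 °C for 30 min, then stopped with glacial acetic acid. Formazan read at 560 nm. Percent inhibition calculated using ε 7.2 × 10³ M/cm.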
Regarding `Cc1ccc(C(O)CNC(=O)Cc2cccnc2)cc1` (racemic), the Activity came out at 17%.

For the molecule `Cc1ccc(C(=O)CNC(=O)CCc2cccnc2)cc1`, the Activity amounted to 24%.

Regarding `COc1ccc([C@@H](O)CNC(=O)/C=C/c2ccccc2)cc1` [AEGELINE], the Activity turned out to be 19%.

In a further assay the test system is Rattus norvegicus. Briefly: Antihyperlipidemic activity in Charles Foster rat assessed as reduction of triton WR-1339-induced plasma phospholipid level at 100 mg/kg, po after 18 hrs. The class given is functional. Details: scale not given: the % may be the effect or the level left. The gist of the method: as §2
In the case of `Cc1ccc(C(O)CNC(=O)Cc2cccnc2)cc1` (racemic), the Activity worked out at 22%.

For `Cc1ccc(C(=O)CNC(=O)CCc2cccnc2)cc1`, the Activity was 24%.

On to `Cc1ccc(C(=O)CNC(=O)c2ccc(Cl)c([N+](=O)[O-])c2)cc1`, for which the Activity turned out to be 5%.

As to `Cc1ccc(C(O)CNC(=O)/C=C/c2ccccc2O)cc1` (mixture of isomers), the Activity worked out at 7%.

Turning to `Cc1ccc(C(=O)CNC(=O)/C=C/c2ccc(Cl)c(Cl)c2)cc1`, the Activity amounted to 12%.

With `COc1ccc(CC(=O)NCC(=O)c2ccc(C)cc2)cc1OC`, the Activity is 14%.

Consider `COc1ccc([C@@H](O)CNC(=O)/C=C/c2ccccc2)cc1` [AEGELINE], for which the Activity is 23%.

For the molecule `Cc1ccc(C(=O)CNC(=O)c2cccnc2)cc1`, the Activity turned out to be 6%.

Turning to `Cc1ccc(C(=O)CNC(=O)Cc2cccnc2)cc1`, the Activity was determined as 7%.

Turning to `Cc1ccc(C(O)CNC(=O)/C=C/c2ccc(O)cc2)cc1` (mixture of isomers), the Activity came to 9%.

Take `COc1cc(/C=C/C(=O)NCC(=O)c2ccc(C)cc2)ccc1O`: the Activity came to 6%.

A further assay relates to Rattus norvegicus. Briefly: Antihyperlipidemic activity in Charles Foster rat assessed as reduction of triton WR-1339-induced plasma protein level at 100 mg/kg, po after 18 hrs. It counts as functional. Details: scale not given: the % may be the effect or the level left.
As to `Cc1ccc(C(O)CNC(=O)Cc2cccnc2)cc1` (racemic), the Activity was 23%.

`Cc1ccc(C(=O)CNC(=O)CCc2cccnc2)cc1`: the Activity was determined as 21%.

With `Cc1ccc(C(=O)CNC(=O)c2ccc(Cl)c([N+](=O)[O-])c2)cc1`, the Activity is 9%.

On to `Cc1ccc(C(O)CNC(=O)/C=C/c2ccccc2O)cc1` (mixture of isomers), for which the Activity was found to be 8%.

As for `Cc1ccc(C(=O)CNC(=O)/C=C/c2ccc(Cl)c(Cl)c2)cc1`, the Activity is 13%.

With `COc1ccc(CC(=O)NCC(=O)c2ccc(C)cc2)cc1OC`, the Activity stood at 14%.

As for `COc1ccc([C@@H](O)CNC(=O)/C=C/c2ccccc2)cc1` [AEGELINE], the Activity was 24%.

For `Cc1ccc(C(=O)CNC(=O)c2cccnc2)cc1`, the Activity is 4%.

As to `Cc1ccc(C(=O)CNC(=O)Cc2cccnc2)cc1`, the Activity worked out at 7%.

Regarding `Cc1ccc(C(O)CNC(=O)/C=C/c2ccc(O)cc2)cc1` (mixture of isomers), the Activity amounted to 8%.

Take `COc1cc(/C=C/C(=O)NCC(=O)c2ccc(C)cc2)ccc1O`: the Activity stood at 10%.

System in the next assay: not listed separately
Briefly: Antioxidant activity assessed as hydroxyl radical scavenging activity by measuring malondialdehyde formation at 200 mg/ml after 90 mins by thiobarbituric acid method. It counts as functional. In short, it runs like this:
as §1
Take `Cc1ccc(C(O)CNC(=O)Cc2cccnc2)cc1` (racemic): the Activity turned out to be 29%.

In the case of `Cc1ccc(C(=O)CNC(=O)CCc2cccnc2)cc1`, the Activity is 33%.

Take `COc1ccc([C@@H](O)CNC(=O)/C=C/c2ccccc2)cc1` [AEGELINE]: the Activity was found to be 22%.

System in the next assay: not listed separately
The assay is described as follows: Antioxidant activity against microsomal lipid peroxidation assessed as malondialdehyde formation at 200 mg/ml after 90 mins by thiobarbituric acid method. The class given is functional.
Consider `Cc1ccc(C(O)CNC(=O)Cc2cccnc2)cc1` (racemic), for which the Activity was 29%.

Take `Cc1ccc(C(=O)CNC(=O)CCc2cccnc2)cc1`: the Activity was 29%.

System in the next assay: not listed separately
Briefly: Antioxidant activity against microsomal lipid peroxidation assessed as malondialdehyde formation at 100 mg/ml after 90 mins by thiobarbituric acid method. It counts as functional.
For `Cc1ccc(C(O)CNC(=O)Cc2cccnc2)cc1` (racemic), the Activity was 22%.

Turning to `Cc1ccc(C(=O)CNC(=O)CCc2cccnc2)cc1`, the Activity worked out at 19%.

System in another assay: not listed separately
The assay is described as follows: Antioxidant activity assessed as xanthine-xanthine oxidase generated superoxide anion scavenging at 200 mg/ml after 30 mins by NBT reduction assay. The class given is functional. The gist of the method: as §3
Turning to `Cc1ccc(C(O)CNC(=O)Cc2cccnc2)cc1` (racemic), the Activity was 31%.

For `Cc1ccc(C(=O)CNC(=O)CCc2cccnc2)cc1`, the Activity is 31%.

`COc1ccc([C@@H](O)CNC(=O)/C=C/c2ccccc2)cc1` [AEGELINE]: the Activity amounted to 25%.
